Test results from ChEMBL document CHEMBL1144932, “Design, synthesis, and biological properties of new bis(acridine-4-carboxamides) as anticancer agents” (J Med Chem, 2003).
Values belong to the molecule of their own block, whether it stands above or below them.

Legend:
[1] = species: Homo sapiens; assay: In vitro cytotoxic activity against human colon adenocarcinoma (HT-29).; format: functional
Outline: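 HT29 cells were seeded at 2.5 × 10^4 cells/mL of medium and drug solutions were added. Exposure lasted 144 h. IC50 is the drug concentration inhibiting cell growth by 50%. Assays were run in triplicate.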

[2] = tested on: MCF7; assay: Percent growth of breast MCF-7 cell line at compound concentration 10e-6 was determined; format: functional, Homo sapiens
Outline: (§1)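 Cells in the NCI panel were exposed for 48 h to 10^-8, 10^-6 and 10^-4 or 10^-5 M drug. Growth is given as percent of untreated control (100%). Negative values are the percent of cells killed relative to the initial cell number.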

[3] = tested on: MCF7; assay: Percent growth of breast MCF-7 cell line at compound concentration 10e-8 was determined; format: functional, Homo sapiens; outline: as §1
[4] = tested on: MCF7; assay: Percent growth of breast MCF-7 cell line at compound concentration 10e-4 was determined; format: functional, Homo sapiens; outline: as §1
[5] = tested on: HCT-116; assay: Percent growth of colon HCT116 cell line at compound concentration 10e-4 was determined; format: functional, Homo sapiens; outline: as §1
[6] = tested on: HCT-116; assay: Percent growth of colon HCT116 cell line at compound concentration 10e-6 was determined; format: functional, Homo sapiens; outline: as §1
[7] = tested on: HCT-116; assay: Percent growth of colon HCT116 cell line at compound concentration 10e-8 was determined; format: functional, Homo sapiens; outline: as §1
[8] = tested on: NCI-H460; assay: Percent growth of lung-NSC NCI-H460 cell line at compound concentration 10e-4 was determined; format: functional, Homo sapiens; outline: as §1
[9] = tested on: NCI-H460; assay: Percent growth of lung-NSC NCI-H460 cell line at compound concentration 10e-6 was determined; format: functional, Homo sapiens; outline: as §1
[10] = tested on: RPMI-8226; assay: Percent growth of leukemia RPMI-8226 cell line at compound concentration 10e-4 was determined; format: functional, Homo sapiens; outline: as §1
[11] = tested on: RPMI-8226; assay: Percent growth of leukemia RPMI-8226 cell line at compound concentration 10e-6 was determined; format: functional, Homo sapiens; outline: as §1
[12] = tested on: RPMI-8226; assay: Percent growth of leukemia RPMI-8226 cell line at compound concentration 10e-8 was determined; format: functional, Homo sapiens; outline: as §1
[13] = tested on: NCI-H460; assay: Percent growth of lung-NSC NCI-H460 cell line at compound concentration 10e-8 was determined; format: functional, Homo sapiens; outline: as §1
[14] = tested on: LOX IMVI; assay: Percent growth of melanoma LOX IMVI cell line at compound concentration 10e-4 was determined; format: functional, Homo sapiens; outline: as §1
[15] = tested on: LOX IMVI; assay: Percent growth of melanoma LOX IMVI cell line at compound concentration 10e-6 was determined; format: functional, Homo sapiens; outline: as §1
[16] = tested on: LOX IMVI; assay: Percent growth of melanoma LOX IMVI cell line at compound concentration 10e-8 was determined; format: functional, Homo sapiens; outline: as §1
[17] = tested on: OVCAR-4; assay: Percent growth of ovarian OVCAR-4 cell line at compound concentration 10e-4 was determined; format: functional, Homo sapiens; outline: as §1
[18] = tested on: OVCAR-4; assay: Percent growth of ovarian OVCAR-4 cell line at compound concentration 10e-8 was determined; format: functional, Homo sapiens; outline: as §1
[19] = tested on: 786-0; assay: Percent growth of renal 786-0 cell line at compound concentration 10e-4 was determined; format: functional, Homo sapiens; outline: as §1
[20] = tested on: 786-0; assay: Percent growth of renal 786-0 cell line at compound concentration 10e-6 was determined; format: functional, Homo sapiens; outline: as §1
[21] = tested on: 786-0; assay: Percent growth of renal 786-0 cell line at compound concentration 10e-8 was determined; format: functional, Homo sapiens; outline: as §1
[22] = tested on: DU-145; assay: Percent growth of prostate DU-145 cell line at compound concentration 10e-4 was determined; format: functional, Homo sapiens; outline: as §1
[23] = tested on: DU-145; assay: Percent growth of prostate DU-145 cell line at compound concentration 10e-6 was determined; format: functional, Homo sapiens; outline: as §1
[24] = tested on: DU-145; assay: Percent growth of prostate DU-145 cell line at compound concentration 10e-8 was determined; format: functional, Homo sapiens; outline: as §1
[25] = tested on: SNB-19; assay: Percent growth of CNS SNB-19 cell line at compound concentration 10e-4 was determined; format: functional, Homo sapiens; outline: as §1
[26] = tested on: SNB-19; assay: Percent growth of CNS SNB-19 cell line at compound concentration 10e-6 was determined; format: functional, Homo sapiens; outline: as §1
[27] = tested on: SNB-19; assay: Percent growth of CNS SNB-19 cell line at compound concentration 10e-8 was determined; format: functional, Homo sapiens; outline: as §1
[28] = tested on: OVCAR-4; assay: Percent growth of ovarian OVCAR-4 cell line at compound concentration 10e-6 was determined; format: functional, Homo sapiens; outline: as §1
[29] = Apparent equilibrium constant for DNA binding (G-C); format: ADME
Outline: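 Ethidium displacement at pH 7.0 in buffer of 10 mM Na2HPO4, 10 mM NaH2PO4, 1 mM EDTA with 1.26 μM ethidium bromide and 1 μM CT-DNA, [poly(dA-dT)]2 or [poly(dG-dC)]2. Drug stock (~5 mM in DMSO) added serially. Fluorescence read at 20 °C, excitation 546 nm, emission 595 nm. C50 is the mean of three determinations. Kapp = 1.26/C50 × 10^7.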

Structure (SMILES): CN(C)CCNC(=O)c1ccc(NCCN(C)C)c2c(O)c3cc([N+](=O)[O-])ccc3nc12
IC50 [1]: 190 nM

Structure (SMILES): COc1ccc2nc3c(C(=O)NCCCN(C)CCCNC(=O)c4ccc(NCCN(C)C)c5c(O)c6cc(OC)ccc6nc45)ccc(NCCN(C)C)c3c(O)c2c1
Growth [2]: 0% | Growth [3]: 18% | Growth [4]: -85% | Growth [5]: -97% | Growth [6]: -23% | Growth [7]: 17% | IC50 [1]: 2 nM | Growth [8]: -90% | Growth [9]: -10% | Growth [10]: -44% | Growth [11]: -36% | Growth [12]: 4% | Growth [13]: 9% | Growth [14]: -73% | Growth [15]: -2% | Growth [16]: 31% | Growth [17]: -96% | Growth [18]: 38% | Growth [19]: -98% | Growth [20]: 1% | Growth [21]: 28% | Growth [22]: -77% | Growth [23]: -25% | Growth [24]: 25% | Growth [25]: -85% | Growth [26]: 3% | Growth [27]: 38% | Growth [28]: -21%

Structure (SMILES): CN(CCCNC(=O)c1ccc(Cl)c2c(O)c3ccccc3nc12)CCCNC(=O)c1ccc(Cl)c2c(O)c3ccccc3nc12
IC50 [1]: 340 nM

K app [29]: 9.4e+07 M⁻¹
Structure (SMILES): CN(C)CCNC(=O)c1ccc(NCCCN(C)CCCNc2ccc(C(=O)NCCN(C)C)c3nc4ccccc4cc23)c2cc3ccccc3nc12
IC50 [1]: 47 nM

Structure (SMILES): CN(CCNC(=O)c1ccc(Cl)c2c(O)c3ccccc3nc12)CCNC(=O)c1ccc(Cl)c2c(O)c3ccccc3nc12
IC50 [1]: 5500 nM

K app [29]: 8.8e+06 M⁻¹
Structure (SMILES): COc1ccc2nc3c(C(=O)NCCN(C)C)ccc(NCCN(C)CCNc4ccc(C(=O)NCCN(C)C)c5nc6ccc(OC)cc6c(O)c45)c3c(O)c2c1
IC50 [1]: 3300 nM

K app [29]: 1.4e+08 M⁻¹
Structure (SMILES): COc1ccc2nc3c(C(=O)NCCN(C)C)ccc(NCCCN(C)CCCNc4ccc(C(=O)NCCN(C)C)c5nc6ccc(OC)cc6c(O)c45)c3c(O)c2c1
IC50 [1]: 39 nM

Structure (SMILES): CN(C)CCNC(=O)c1ccc(NCCN(C)C)c2c(=O)c3ccccc3[nH]c12
IC50 [1]: 94 nM

Structure (SMILES): CN(C)CCNc1ccc(C(=O)NCCN(C)CCN(C)CCNC(=O)c2ccc(NCCN(C)C)c3c(O)c4ccccc4nc23)c2nc3ccccc3c(O)c12
IC50 [1]: 290 nM

K app [29]: 7.4e+07 M⁻¹
Structure (SMILES): CN(C)CCNC(=O)c1ccc(NCCCN(C)CCCNc2ccc(C(=O)NCCN(C)C)c3nc4ccc(O)cc4c(O)c23)c2c(O)c3cc(O)ccc3nc12
IC50 [1]: 6900 nM

Structure (SMILES): CN(C)CCNc1ccc(C(=O)NCCCNC(=O)c2ccc(NCCN(C)C)c3c(O)c4ccccc4nc23)c2nc3ccccc3c(O)c12
IC50 [1]: > 10000 nM

Structure (SMILES): CN(C)CCNc1ccc(C(=O)NCCN(C)CCNC(=O)c2ccc(NCCN(C)C)c3c(O)c4cc(O)ccc4nc23)c2nc3ccc(O)cc3c(O)c12
IC50 [1]: 8900 nM

K app [29]: 7.2e+06 M⁻¹
Structure (SMILES): CN(C)CCNC(=O)c1ccc(NCCN(C)CCNc2ccc(C(=O)NCCN(C)C)c3nc4ccccc4cc23)c2cc3ccccc3nc12
IC50 [1]: 470 nM
